A selection: hits, their analogues and other compounds. The true share with any hit is near 1.6%.
UHRF1 binding = blocks human UHRF1 binding to methylated DNA | Q96T88 | UHRF1 binding to methylated oligo, TR-FRET | inhibition, % at 4.4 µM | 0.75% of 370,000 active; in the data active = inhibition above about 21%;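 also: UHRF1 SRA domain binding a hemimethylated CpG hairpin DNA probe; 0% = median of test compound wells and 100% = reference inhibitor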
Target sequence (Q96T88 whole entry, looked up, the tested form may be a part): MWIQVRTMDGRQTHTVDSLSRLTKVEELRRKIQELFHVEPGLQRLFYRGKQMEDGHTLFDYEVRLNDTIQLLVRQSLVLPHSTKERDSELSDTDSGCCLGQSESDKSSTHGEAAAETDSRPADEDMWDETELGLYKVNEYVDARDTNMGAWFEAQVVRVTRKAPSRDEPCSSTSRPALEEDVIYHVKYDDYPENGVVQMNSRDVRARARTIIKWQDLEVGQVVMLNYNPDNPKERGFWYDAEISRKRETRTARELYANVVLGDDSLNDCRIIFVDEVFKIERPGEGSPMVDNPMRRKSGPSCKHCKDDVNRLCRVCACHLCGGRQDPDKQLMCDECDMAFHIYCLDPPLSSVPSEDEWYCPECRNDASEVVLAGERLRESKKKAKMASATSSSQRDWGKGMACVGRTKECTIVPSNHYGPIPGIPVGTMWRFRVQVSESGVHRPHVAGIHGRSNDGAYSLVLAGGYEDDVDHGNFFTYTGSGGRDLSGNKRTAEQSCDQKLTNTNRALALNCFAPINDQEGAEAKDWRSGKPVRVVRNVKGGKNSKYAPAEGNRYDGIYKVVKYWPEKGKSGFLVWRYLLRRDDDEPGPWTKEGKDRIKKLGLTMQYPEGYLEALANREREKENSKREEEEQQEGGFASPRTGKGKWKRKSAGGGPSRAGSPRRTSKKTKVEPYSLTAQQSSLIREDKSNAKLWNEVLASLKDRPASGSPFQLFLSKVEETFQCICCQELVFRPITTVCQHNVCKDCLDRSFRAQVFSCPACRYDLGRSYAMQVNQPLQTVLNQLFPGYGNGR
TDP2 inh = blocks human TDP2 phosphodiesterase activity | recombinant TDP2, T5PNP hydrolysis, p-nitrophenol absorbance 415 nm | inhibition, % at 12.8 µM | 0.34% of 370,000 active | O95551;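 active = inhibition above the mean of all tested compounds plus 3 SD, set per campaign, cut at about 25% in these data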;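 also: 0% = DMSO with enzyme and 100% = buffer with substrate but no TDP2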
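Material: recombinant human TDP2; quantity: TDP2 enzyme at 120 nM final; medium: Tris-HCl pH 7.5 with MgCl2; compound: single concentration, 12.8 µM nominal, with 1% DMSO; incubation: 2 h enzyme incubation at 37 °C; signal: epi absorbance; measure: percent inhibition; benchmarks: high control without enzyme, low control DMSO plus TDP2; repeats: singlicate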
MBD2 DNA inh = MBD2-methylated oligo binding inhibition; TR-FRET, MBD2 binding to methylated oligonucleotide; inhibition, % at 4.4 µM; 0.31% of 370,000 active; AID 686964; in the data active = inhibition above about 13%
LEDGF integ inh = blocks HIV-1 LEDGF/p75-dependent DNA integration | TR-FRET IN-LEDGF/p75 DNA integration, Eu/Cy5 | inhibition, % at 3.7 µM | 0.64% of 370,000 active;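 active = inhibition above the screen-wide mean plus 3 SD, cut at about 13% in these data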;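 also: signal is the Cy5 over europium emission ratio at 671 and 618 nm; 0% = plate median of compound wells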
The depositor's hits bear a star.

SMILES | UHRF1 binding | TDP2 inh | MBD2 DNA inh | LEDGF integ inh
COC(=O)c1ccc(N2NC(=O)/C(=C/c3ccc(-c4ccc(Cl)c(C(=O)O)c4)o3)C2=O)cc1 | 39.4* | -3.5 | 9.0 | 10.7
Cc1cc(C)c2cc(CN(Cc3ccco3)C(=S)NCC3CCCO3)c(=O)[nH]c2c1 (stereo not given) | 44.8* | -3.2 | 4.4 | -1.3
Cc1ccc2sc(C)[n+](CCO)c2c1 | -2.0 | 4.3 | 4.5 | 1.9
COCCCNC(=S)N(Cc1ccccc1)Cc1nc2ccccc2c(=O)[nH]1 | 1.4 | -2.6 | -4.6 | -0.8
COc1cccc(S(=O)(=O)N(C)C[C@@H]2OCc3cnnn3CCCC(=O)N([C@H](C)CO)C[C@H]2C)c1 | -3.7 | -4.6 | 1.4 | 0.0
CC1(C)CC(=O)C2=C(C1)N(CC1CCCO1)C(=O)NC2(C(F)(F)F)C(F)(F)F (stereo not given) | 22.6* | -2.5 | 10.9 | 0.0
COC(=O)[C@]1(CNC(=O)C(C)(C)C)CC(=O)N(Cc2ccc(Cl)cc2)[C@@H]1c1ccc(OC)cc1 | 45.1* | -5.3 | -1.2 | 5.2
CCOc1ccccc1NC(=O)COC(=O)COc1c(Cl)cc(Cl)c2ccc(C)nc12 | 37.1* | -0.1 | -0.1 | -3.9
CC1=C(C(=O)N2CCOCC2)CC(CC(=O)NC2CCCCC2)C(=O)N1Cc1ccccc1 (stereo not given) | 22.2* | 2.9 | 12.7 | 1.3
Cc1cc(C(=O)CN2C(=O)C(=O)N(C3CCCC3)C2=O)c(C)n1CCc1ccccc1 | -0.1 | 6.5 | 3.2 | -4.2
CCCc1nc2c(C)cc(Br)cn2c1Cc1ccc(C)cc1 | 22.5* | 5.0 | 7.2 | -3.8
O=C1NCC(c2ccccc2)C1C(=O)N/N=C\c1ccc(-c2cccc(Cl)c2Cl)o1 (stereo not given) | -4.2 | -10.6 | -0.9 | 1.1
COc1ccc(N2C(=O)N3[C@H](c4ccc(Cl)cc4)[C@@H]4C(=O)N(C5CCCCC5)C(=O)[C@@H]4[C@]3(C)C2=O)cc1 | 22.4* | 9.6 | 7.2 | 1.3
C#CCOCCOCCOCCNc1nc(N2CCN(C(=O)[C@H](CCC(=O)O)n3cc([C@@H](N)CCCCN)nn3)CC2)nc(N2CCN(C(=O)[C@H](CCCCN)n3cc([C@@H](N)CC(N)=O)nn3)CC2)n1 | 47.6* | 10.2 | -2.1 | 0.9
CCCc1cc(=O)n2[nH]c(-c3ccccc3)cc2n1 | -3.9 | -4.1 | 1.7 | -1.8
Cc1nc2sc(C(c3ccco3)N3CCN(C(c4ccccc4)c4ccccc4)CC3)c(O)n2n1 (stereo not given) | -3.5 | 12.6 | 2.9 | 5.5
C[C@@H]1CCCCO[C@H](CN(C)C(=O)C2CCCCC2)[C@@H](C)CN([C@H](C)CO)C(=O)c2cc(N(C)C)ccc2O1 | 50.0* | -3.1 | 0.9 | -2.9
CC(C)(C)Cc1c(-c2ccccc2)nc2ccc(Cl)cn12 | 20.9* | 3.2 | 8.9 | -3.9
C=CC[C@H](CC(=O)N(CCO)Cc1ccccc1)C(=O)N[C@@H](C)COC(=O)[C@H](CC=C)CC(=O)OC(C)(C)C | -2.2 | -13.9 | -1.5 | -1.5
COC(=O)C1CC(=O)N(c2ccc(OCc3ccccc3Cl)cc2)C1 (stereo not given) | 24.0* | -10.5 | 0.7 | 0.9
CC(NC(=O)C(=O)NCc1cccs1)c1ccccc1 (stereo not given) | 1.0 | -16.9 | -1.7 | 3.0
O=C(Nc1ccccc1Cl)c1ccn[nH]1 | -2.4 | 2.8 | -0.5 | -3.4
CC1=NN(c2ccc(C)cc2C)C(=O)C1C(c1cccc(O)c1)C1C(=O)N(c2ccc(C)cc2C)N=C1C (stereo not given) | 8.4 | 70.6* | -4.0 | 12.4
CCOc1ccc(C2CC(c3c(O)c4ccccc4oc3=O)=NN2c2ccccc2)cc1OC (stereo not given) | -1.5 | 10.7 | -3.8 | 2.1
CCOC(=O)CCCCC(=O)c1[nH]c(=O)[nH]c1CSc1nc(-c2ccccc2)c(C#N)c(=O)[nH]1 | -2.2 | 16.2 | -0.9 | 15.1*
SMILES | UHRF1 binding | TDP2 inh | MBD2 DNA inh | LEDGF integ inh
COc1ccc(-n2nnc3c(SCC(=O)Nc4ccccc4F)ncnc32)cc1 | -2.7 | -5.2 | -0.5 | -0.8
CCC(C)NC(=O)CCNS(=O)(=O)c1ccc(Br)cc1 (stereo not given) | 31.7* | -2.7 | 0.6 | -0.4
O=C(CNS(=O)(=O)c1cccs1)NCc1ccc(F)cc1 | 1.0 | 6.5 | 0.8 | 0.8
O=C(NC1CCCC1)C(=O)N(Cc1cccnc1)C(C(=O)NCC1CCCO1)c1ccco1 (stereo not given) | 26.3* | -11.6 | 7.2 | -0.4
CCCCCCCCN1C(=O)[C@H](CC(=O)NCc2ccccc2)C[C@@]2(C(=O)OCC)CCCC=C12 | 0.7 | -5.6 | -0.9 | -3.1
O=P(O)(c1ccccc1)c1ccccc1O | -0.3 | 4.2 | -3.2 | -1.9
CCn1c(SCC(=O)NCc2ccc3c(c2)OCO3)nc2c(c1=O)SCC2 | 0.8 | 0.5 | -2.6 | 17.8*
Cc1cc2oc(=O)c3c(c2cc1OC(=O)c1ccco1)CCCC3 | -1.6 | 1.2 | -4.1 | -1.8
CN(C)CC(=O)N[C@@H]1CC[C@@H](CC(=O)NCCN2CCCCC2)O[C@@H]1CO | 3.1 | -19.7 | -0.2 | 2.6
COc1cc(C)nc(N(C)S(=O)(=O)c2ccccc2Cl)n1 | 27.6* | 20.6 | 9.5 | 11.8
N#Cc1cc([N+](=O)[O-])ccc1Oc1ccc(-c2nnco2)cc1 | -1.8 | -0.2 | 0.5 | 2.6
O=C(Nc1nc(Cc2ccccc2)c(Cc2ccccc2)n1Cc1ccccc1)c1ccccc1 | -2.7 | 10.1 | 0.9 | 5.2
CN(C)c1ccc(C=c2c3cc(O)ccc3n3c2cc(-c2ccccc2)[n+]3C)cc1 | 31.0* | 23.1 | 7.3 | 8.0
CN(C)c1ccc(C2NCCS2)cc1 (stereo not given) | 0.4 | -7.1 | 0.1 | -1.8
CC(=O)OCCN1C(=O)c2cccnc2C1=O | -0.5 | 1.2 | -2.2 | 3.2
Cc1[nH]c2c(ccc3cccnc32)c1C | -2.0 | -17.2 | 2.5 | -6.8
CCCCn1c(N)c(N(CCOC)C(=O)C2CCN(S(=O)(=O)c3ccc(Cl)cc3)CC2)c(=O)[nH]c1=O | 24.1* | 2.2 | 7.0 | 3.2
c1coc(-c2nc3c4ccccc4ccn3c2Cc2ccsc2)c1 | 21.7* | -7.5 | 7.0 | 5.2
CSc1ccccc1C(=O)Nc1cccc(C(C)O)c1 (stereo not given) | 21.4* | -5.4 | 2.0 | -5.1
O=C(OCC(=O)N1CCN(C(=O)c2ccco2)CC1)c1cccc(S(=O)(=O)N2CCc3ccccc32)c1 | 20.8* | -3.0 | -2.0 | 0.0
Cc1ccc2nc(-c3ccco3)c(CC(C)(C)C)n2c1 | 22.6* | -6.3 | -0.4 | 10.3
CCOC(=O)SC1=N/C(=C\c2ccc(N(C)C)cc2)C(=O)S1 | -1.6 | 5.0 | -2.9 | -4.6
O=C(N/N=C/c1cccc2ccccc12)c1cccnc1 | -4.5 | -9.2 | -7.8 | 6.4
COCCNC(=O)C1(C)CCN(C(=O)c2ccc3ccccc3n2)C1 (stereo not given) | 0.4 | -4.2 | 0.3 | -0.9
CCN(C(=O)COC(=O)/C=C/c1cnc2ccccc2n1)c1ccccc1 | 25.7* | -3.6 | -0.9 | -4.0
C#CCn1c2ccccc2c2nc3ccccc3nc21 | 23.1* | 0.6 | 0.3 | -2.1
CC1=NN(C(C#N)c2ccccc2O)C(C)(C)C1 (stereo not given) | 30.2* | -1.3 | 1.7 | 5.7
Cc1csc(N=Cc2ccc([N+](=O)[O-])o2)n1 | 21.7* | 4.0 | 9.7 | 20.6*
COc1ccc(/C=C/C(=O)Nc2ccc(NC(C)=O)cc2)cc1S(=O)(=O)N1CCOCC1 | 32.2* | -4.2 | -0.3 | -3.2
CN1CCN(Cc2nc(Cc3ccccc3)no2)CC1c1ccccc1 (stereo not given) | 2.4 | -0.5 | 5.7 | -3.0

High-throughput results as filed in PubChem BioAssay.
